Activity calls are given as the source filed them. The rule behind the calls is not given here.
Experiments:
A549 [1] = experiment: Induction of apoptosis in human A549 cells assessed as necrotic cells at 50 ug/ml after 8 hrs by Annexin V-FITC/propidium iodide staining based flow cytometry (reference value: 0.06%); type: functional
Summary of the method: (§1)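 A549 seeded at 5 × 10^5 per well and exposed to varying concentrations for 8 h. Harvested, washed twice in ice-cold PBS (0.01 M, pH 7.2), spun 5 min at 200 g, then stained with Annexin V-FITC/PI. Analysed by flow cytometry: Annexin V+/PI− scored apoptotic, double-positive necrotic or late apoptotic. Mean ± SD of three independent experiments.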

A549 [2] = experiment: Antiproliferative activity in human A549 cells at 25 ug/ml up to 20 hrs by xCELLigence RTCA SP based cellular impedance analysis; type: functional, cell-based
Summary of the method: (§2)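 After compound treatment, A549 cells plated at 2000 cells/well on E-plates. Proliferation tracked over time as real-time cellular impedance on an xCELLigence RTCA DP instrument. Hydroxychloroquine was the positive control. Representative of three independent experiments.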

A549 [3] = experiment: Antiproliferative activity in human A549 cells at 25 ug/ml after 60 hrs by […] based cellular impedance analysis; type: functional, cell-based
A549 [4] = experiment: Induction of apoptosis in human A549 cells assessed as late apoptotic cells at 50 ug/ml after 8 hrs by Annexin V-FITC/propidium iodide staining based flow cytometry (reference value: 0.02%); type: functional; summary of the method: as §1
A549 [5] = experiment: Induction of apoptosis in human A549 cells assessed as early apoptotic cells at 50 ug/ml after 8 hrs by Annexin V-FITC/propidium iodide staining based flow cytometry (reference value: 0.03%); type: functional; summary of the method: as §1
A549 [6] = experiment: Induction of apoptosis in human A549 cells assessed as cell shrinkage at 2 to 4 uM after 8 hrs by DAPI staining based fluorescence microscopic analysis; type: functional
Summary of the method: (§3)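 A549 seeded on glass coverslips at 5 × 10^4/mL and grown 24 h, then treated 8 h. Washed in cold PBS and fixed in cold methanol/acetone (1:1). Stained with DAPI ([…]) for 10 min at room temperature, washed with PBS/Triton X-100, mounted in PBS:glycerol 1:1. Nuclear morphology examined by fluorescence microscopy.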

A549 [7] = experiment: Antiproliferative activity in human A549 cells at 1.5 to 3 uM after 60 hrs by xCELLigence RTCA SP based cellular impedance analysis; type: functional, cell-based; summary of the method: as §2
A549 [8] = experiment: Induction of lysosomal rupture in human A549 cells 2 to 4 uM after 6 hrs by LysoTracker/AO dye based confocal microscopic analysis; type: functional, cell-based
Summary of the method: (§4)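 A549 treated 6 h, then loaded with LysoTracker Red (50 nm) or acridine orange (5 mg/mL). Lysosomal integrity imaged by confocal microscopy, with rupture scored as "pale cells" showing fewer dye-accumulating lysosomes.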

MCF7 [9] = experiment: Antiproliferative activity in human MCF7 cells after 48 hrs by MTT assay; type: functional, cell-based; details: MCF7, 48 h
Summary of the method: (§5)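 Cells exposed to compound for 48 h. Viability read by MTT, with absorbance of the solubilised MTT product at 570 nm. IC50 derived from at least three independent experiments.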

A549 [10] = experiment: Induction of lysosomal rupture in human A549 cells 2 to 4 uM after 6 hrs by LysoTracker/AO dye based flow cytometric analysis; type: functional, cell-based
Summary of the method: (§6)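 A549 treated 6 h, then exposed to LysoTracker Red (50 nm) or acridine orange (5 mg/mL). Loss of lysosomal dye retention measured by flow cytometry on a FACSCalibur.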

A549 [11] = experiment: Antiproliferative activity in human A549 cells at 1.5 to 3 uM up to 5 hrs by xCELLigence RTCA SP based cellular impedance analysis; type: functional, cell-based; summary of the method: as §2
K562 [12] = experiment: Antiproliferative activity in human K562 cells after 48 hrs by MTT assay; type: functional, cell-based; details: K562, 48 h; summary of the method: as §5
A549 [13] = experiment: Antiproliferative activity in human A549 cells after 48 hrs by MTT assay; type: functional, cell-based; details: A549, 48 h; summary of the method: as §5
A549 [14] = experiment: Antiproliferative activity in human A549 cells at 1.5 to 3 uM up to 20 hrs by xCELLigence RTCA SP based cellular impedance analysis; type: functional, cell-based; summary of the method: as §2
A549 [15] = experiment: Induction of apoptosis in human A549 cells assessed as cell shrinkage at 0.5 to 1 uM after 8 hrs by DAPI staining based fluorescence microscopic analysis; type: functional; summary of the method: as §3
A549 [16] = experiment: Induction of lysosomal rupture in human A549 cells 1 to 2 uM after 6 hrs by LysoTracker/AO dye based confocal microscopic analysis; type: functional, cell-based; summary of the method: as §4
A549 [17] = experiment: Induction of apoptosis in human A549 cells assessed as necrotic cells at 1 uM after 8 hrs by Annexin V-FITC/propidium iodide staining based flow cytometry (reference value: 0.06%); type: functional; summary of the method: as §1
K562 [18] = experiment: Potency index, ratio of ADR IC50 to compound IC50 for antiproliferative activity in human K562 cells; type: functional
A549 [19] = experiment: Induction of apoptosis in human A549 cells assessed as early apoptotic cells at 1 uM after 8 hrs by Annexin V-FITC/propidium iodide staining based flow cytometry (reference value: 0.03%); type: functional; summary of the method: as §1
A549 [20] = experiment: Induction of apoptosis in human A549 cells assessed as late apoptotic cells at 1 uM after 8 hrs by Annexin V-FITC/propidium iodide staining based flow cytometry (reference value: 0.02%); type: functional; summary of the method: as §1
A549 [21] = experiment: Induction of lysosomal rupture in human A549 cells 1 to 2 uM after 6 hrs by LysoTracker/AO dye based flow cytometric analysis; type: functional, cell-based; summary of the method: as §6
MCF7 [22] = experiment: Potency index, ratio of ADR IC50 to compound IC50 for antiproliferative activity in human MCF7 cells; type: functional
A549 [23] = experiment: Induction of apoptosis in human A549 cells assessed as formation of granular apoptotic body at 0.5 to 1 uM after 8 hrs by DAPI staining based fluorescence microscopic analysis; type: functional, cell-based; summary of the method: as §3
A549 [24] = experiment: Potency index, ratio of ADR IC50 to compound IC50 for antiproliferative activity in human A549 cells; type: functional

## CCN(CCO)CCCC(C)Nc1ccnc2cc(Cl)ccc12 (configuration not stated) [HYDROXYCHLOROQUINE]
A549 [1]
  Activity: 10.37%
A549 [2]
  Activity: Active
A549 [3]
  Activity: Active
A549 [4]
  Activity: 2.85%
A549 [5]
  Activity: 2.96%

## Oc1cc2ccc1-c1c(ccc(CN3CCCC3)c1O)CCc1ccc(cc1)Oc1cc(cc(CN3CCCC3)c1O)CC2
A549 [6]
  Activity: Active
A549 [7]
  Activity: Active
A549 [8]
  Activity: Active
MCF7 [9]
  IC50: 430 nM
A549 [10]
  Activity: Active
A549 [11]
  Activity: Active
K562 [12]
  IC50: 800 nM
A549 [13]
  IC50: 990 nM
A549 [14]
  Activity: Active

## CN(C)CCOc1ccc2cc1Oc1ccc(cc1)CCc1cccc(OCCN(C)C)c1-c1ccc(cc1OCCN(C)C)CC2
A549 [15]
  Activity: Active
A549 [16]
  Activity: Active
A549 [17]
  Activity: 52.68%
MCF7 [9]
  IC50: 230 nM
K562 [18]
  Ratio IC50: 3 - 10
K562 [12]
  IC50: 190 nM
A549 [19]
  Activity: 0.55%
A549 [20]
  Activity: 26.69%
A549 [13]
  IC50: 510 nM
A549 [21]
  Activity: Active
MCF7 [22]
  Ratio IC50: 3 - 10
A549 [23]
  Activity: Active
A549 [24]
  Ratio IC50: 3 - 10

From ChEMBL document CHEMBL4251549, “Design, synthesis and biological evaluation of nitrogen-containing macrocyclic bisbibenzyl derivatives as potent anticancer agents by targeting the lysosome” (Eur J Med Chem, 2017)
